{
  "source": "ChEMBL document CHEMBL1154590",
  "about": "“Synthesis and evaluation of dimeric 1,2,3,4-tetrahydro-naphthalenylamine and indan-1-ylamine derivatives with mast cell-stabilising and anti-allergic activity” (2010)",
  "key": {"Mast cell [1]": {"system": "Mast cell", "assay": "Inhibition of 48/80-induced histamine release in Wistar rat peritoneal mast cells at 2 x 10^-5 M after 5 mins"}, "Rattus norvegicus": {"system": "Rattus norvegicus", "assay": "Antiallergic activity in Wistar rat assessed as inhibition of ovalbumin-induced passive cutaneous anaphylaxis reaction at 3 mg/kg, iv treated after 48 hrs of ovalbumin challenge measured after 30 mins", "assay_type": "functional", "in_short": "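Female Wistar rats were sensitised by intradermal antiserum (0.1 mL per site) against ovalbumin, raised in rats given ovalbumin with heat-killed Bordetella pertussis. Sites were excised at 30 min, digested in KOH overnight at 37 °C and extracted with H3PO4/acetone. Absorbance read at 620 nm; % inhibition reported.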"}, "Mast cell [2]": {"system": "Mast cell", "assay": "Inhibition of 48/80-induced histamine release in Wistar rat peritoneal mast cells at 2 x 10^-5 M after 5 mins", "assay_type": "functional"}, "Mast cell [3]": {"system": "Mast cell", "assay": "Inhibition of concanavalin A-induced histamine release in Wistar rat peritoneal mast cells", "assay_type": "functional", "in_short": "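Female Wistar rat peritoneal mast cells, in mast cell medium (MCM) buffer. Concanavalin A at 20 µg ml-1 served as the degranulating stimulus. IC50 determined.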"}, "Mast cell [4]": {"system": "Mast cell", "assay": "Inhibition of A23187-induced histamine release in Wistar rat peritoneal mast cells", "assay_type": "functional", "in_short": "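Rat peritoneal mast cells from female Wistar rats, in mast cell medium (MCM) buffer. Histamine release was elicited with A23187 at 1 µg ml-1. IC50 determined.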"}, "Mast cell [5]": {"system": "Mast cell", "assay": "Inhibition of anti-IgE-induced histamine release in Brown Norway rat peritoneal mast cells at 2 x 10^-5 M"}, "Mast cell [6]": {"system": "Mast cell", "assay": "Inhibition of 48/80-induced histamine release in Wistar rat peritoneal mast cells after 5 mins", "assay_type": "functional"}, "Mast cell [7]": {"system": "Mast cell", "assay": "Inhibition of anti-IgE-induced histamine release in Brown Norway rat peritoneal mast cells at 10^-5 M"}, "Mast cell [8]": {"system": "Mast cell", "assay": "Inhibition of vancomycin-induced histamine release in Wistar rat peritoneal mast cells", "assay_type": "functional", "in_short": "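Peritoneal mast cells from female Wistar rats, in Tyrodes buffer, challenged with vancomycin at 2.52 mg mL-1 to induce degranulation. IC50 determined.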"}},
  "note": "Activity calls are given as the source filed them. No cut-off for these calls is given here.",
  "data": [
    {"smiles": "Cc1ccc(CN(C2CCc3ccccc3C2)C2CC(=O)c3ccccc32)cc1", "note": "(stereo unspecified)", "values": [
      {"measurement": "inhibition at 20 µM", "setting": "Mast cell [1]", "value": 68, "unit": "%"},
      {"measurement": "inhibition in vivo at 3 mg/kg", "setting": "Rattus norvegicus", "value": 73, "unit": "%"}
    ]},
    {"smiles": "COc1cccc2c1C(=O)CC2N(C)C1CCCc2ccccc21", "note": "(stereo unspecified)", "values": [
      {"measurement": "inhibition at 20 µM", "setting": "Mast cell [2]", "value": 48, "unit": "%"}
    ]},
    {"smiles": "COc1cc(CN(C2CCc3ccccc3C2)C2CC(=O)c3ccccc32)cc(OC)c1OC", "note": "(stereo unspecified)", "values": [
      {"measurement": "inhibition at 20 µM", "setting": "Mast cell [2]", "value": 40, "unit": "%"},
      {"measurement": "inhibition in vivo at 3 mg/kg", "setting": "Rattus norvegicus", "value": 70, "unit": "%"}
    ]},
    {"smiles": "CN(C1CCCc2ccccc21)C1CCC(=O)c2ccccc21", "note": "(stereo unspecified)", "values": [
      {"measurement": "IC50", "setting": "Mast cell [3]", "value": 2400, "unit": "nM"},
      {"measurement": "inhibition at 20 µM", "setting": "Mast cell [1]", "value": 99, "unit": "%"},
      {"measurement": "IC50", "setting": "Mast cell [4]", "value": 38000, "unit": "nM"},
      {"measurement": "inhibition in vivo at 3 mg/kg", "setting": "Rattus norvegicus", "value": 29, "unit": "%"}
    ]},
    {"smiles": "COc1ccc2c(c1)C(N(C)C1CC(=O)c3ccccc31)CCC2", "note": "(stereo unspecified)", "values": [
      {"measurement": "inhibition at 20 µM", "setting": "Mast cell [1]", "value": 100, "unit": "%"}
    ]},
    {"smiles": "CN(C1CCOc2ccccc21)C1CC(=O)c2ccccc21", "note": "(stereo unspecified)", "values": [
      {"measurement": "inhibition at 20 µM", "setting": "Mast cell [1]", "value": 100, "unit": "%"}
    ]},
    {"smiles": "CN(C1CCC(=O)c2ccccc21)C1CC(=O)c2ccccc21", "note": "(stereo unspecified)", "values": [
      {"measurement": "inhibition at 20 µM", "setting": "Mast cell [1]", "value": 61, "unit": "%"}
    ]},
    {"smiles": "C=CCN(C1CCc2ccccc2C1)C1CC(=O)c2ccccc21", "note": "(stereo unspecified)", "values": [
      {"measurement": "inhibition at 20 µM", "setting": "Mast cell [1]", "value": 59, "unit": "%"},
      {"measurement": "inhibition in vivo at 3 mg/kg", "setting": "Rattus norvegicus", "value": 82, "unit": "%"}
    ]},
    {"smiles": "CN(C1CCCc2ccccc21)C1CCCc2ccccc21", "note": "(stereo unspecified)", "values": [
      {"measurement": "inhibition", "setting": "Mast cell [2]", "value": "inactive"}
    ]},
    {"smiles": "C=CCN(C1CCCc2ccccc21)C1CC(=O)c2ccccc21", "note": "(stereo unspecified)", "values": [
      {"measurement": "inhibition at 20 µM", "setting": "Mast cell [1]", "value": 92, "unit": "%"},
      {"measurement": "inhibition in vivo at 3 mg/kg", "setting": "Rattus norvegicus", "value": 72, "unit": "%"}
    ]},
    {"smiles": "COc1ccc2c(c1)C(N(C)C1CCCc3ccccc31)CC2=O", "note": "(stereo unspecified)", "values": [
      {"measurement": "inhibition at 20 µM", "setting": "Mast cell [2]", "value": 55, "unit": "%"},
      {"measurement": "inhibition in vivo at 3 mg/kg", "setting": "Rattus norvegicus", "value": 62, "unit": "%"}
    ]},
    {"smiles": "O=C(O)c1cc(=O)c2c(OCC(O)COc3cccc4oc(C(=O)O)cc(=O)c34)cccc2o1", "note": "[CROMOLYN SODIUM]", "values": [
      {"measurement": "inhibition at 20 µM", "setting": "Mast cell [1]", "value": 10, "unit": "%"},
      {"measurement": "inhibition in vivo at 3 mg/kg", "setting": "Rattus norvegicus", "value": 99, "unit": "%"}
    ]},
    {"smiles": "CN(C1CCc2ccccc2C1)C1CC(=O)c2ccccc21", "note": "(stereo unspecified)", "values": [
      {"measurement": "inhibition at 20 µM", "setting": "Mast cell [5]", "value": 95, "unit": "%"},
      {"measurement": "inhibition at 20 µM", "setting": "Mast cell [1]", "value": 76, "unit": "%"},
      {"measurement": "inhibition in vivo at 3 mg/kg", "setting": "Rattus norvegicus", "value": 98, "unit": "%"}
    ]},
    {"smiles": "CN(C1CCCc2ccccc21)C1CC(=O)c2ccccc21", "note": "(stereo unspecified)", "values": [
      {"measurement": "IC50", "setting": "Mast cell [6]", "value": 1500, "unit": "nM"},
      {"measurement": "inhibition at 10 µM", "setting": "Mast cell [7]", "value": 68, "unit": "%"},
      {"measurement": "IC50", "setting": "Mast cell [3]", "value": 700, "unit": "nM"},
      {"measurement": "inhibition at 20 µM", "setting": "Mast cell [1]", "value": 93, "unit": "%"},
      {"measurement": "IC50", "setting": "Mast cell [4]", "value": 2000, "unit": "nM"},
      {"measurement": "inhibition in vivo at 3 mg/kg", "setting": "Rattus norvegicus", "value": 13, "unit": "%"},
      {"measurement": "IC50", "setting": "Mast cell [8]", "value": 4700, "unit": "nM"}
    ]},
    {"smiles": "CN(C1CCc2ccccc21)C1CCC(=O)c2ccccc21", "note": "(stereo unspecified)", "values": [
      {"measurement": "inhibition at 20 µM", "setting": "Mast cell [1]", "value": 14, "unit": "%"},
      {"measurement": "inhibition", "setting": "Rattus norvegicus", "value": "inactive"}
    ]},
    {"smiles": "O=C1CC(N(Cc2ccccc2)C2CCc3ccccc3C2)c2ccccc21", "note": "(stereo unspecified)", "values": [
      {"measurement": "inhibition at 20 µM", "setting": "Mast cell [1]", "value": 67, "unit": "%"},
      {"measurement": "inhibition in vivo at 3 mg/kg", "setting": "Rattus norvegicus", "value": 79, "unit": "%"}
    ]},
    {"smiles": "CC(=O)N(C1CCCc2ccccc21)C1CC(=O)c2ccccc21", "note": "(stereo unspecified)", "values": [
      {"measurement": "inhibition", "setting": "Mast cell [2]", "value": "inactive"}
    ]}
  ]
}
